One data set deals with HEK293 cells. Put plainly: MTT cytotoxicity assay on HEK293 healthy cell line. The format is cell-based, human. The procedure, abridged: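 HEK293 cells were seeded 24 h before treatment. Compound was dissolved in DMSO (<1%) and diluted in DMEM, tested up to 100 μM. After 24 and 48 h exposure, wells were washed with D-PBS, and MTT from a 5 mg/mL stock was added for 4 h. Formazan was solubilised in DMSO and absorbance read at 540 nm. At least three independent experiments; IC50 given as mean ± SD.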
(Tetrazolium dyes change colour on reduction, which living cells bring about.)

For data set [1], the target named is human adenosine A2A receptor (Homo sapiens, UniProt P29274). Put plainly: Adenosine A2A receptor radioligand binding. The conditions noted are these: read-out: Inhibition of A2A receptor radioligand binding. The procedure, abridged:
(§1)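 Membranes came from CHO cells expressing recombinant human A1 and HEK293 cells expressing human A2A. Cells were homogenised, centrifuged at 4°C and stored in buffer with 3 U/mL adenosine deaminase. Test compound (1 μM) was incubated with A1 membranes (40 μg) plus 2 nM [3H]DPCPX, or A2A membranes (20 μg) plus 15 nM [3H]ZM241385. Incubation was 60 min, 25°C, in 50 mM Tris-HCl pH 7.4 with 10 mM MgCl2. Bound ligand was GF/B-filtered and scintillation-counted.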

For data set [2], the target named is T1, human adenosine A1 receptor (Homo sapiens, UniProt P30542).
T1 sequence (P30542 1-326): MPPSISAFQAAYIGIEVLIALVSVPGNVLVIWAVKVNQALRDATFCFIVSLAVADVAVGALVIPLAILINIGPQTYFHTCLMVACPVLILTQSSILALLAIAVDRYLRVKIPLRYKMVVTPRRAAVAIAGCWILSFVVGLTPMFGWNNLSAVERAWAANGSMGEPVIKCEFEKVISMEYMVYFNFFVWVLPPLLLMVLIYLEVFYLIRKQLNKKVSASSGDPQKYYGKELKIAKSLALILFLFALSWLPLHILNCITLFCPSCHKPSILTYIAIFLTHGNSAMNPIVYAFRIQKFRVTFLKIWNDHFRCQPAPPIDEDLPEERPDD
Put plainly: Adenosine A1 receptor radioligand binding. The conditions noted are these: read-out: Inhibition of A1 receptor radioligand binding. The procedure, abridged: as §1

The next data set has as its system U87MG cells. Put plainly: MTT antiproliferative assay on U87MG glioblastoma cells. Conditions: for viability at 10 µM: Homo sapiens, U-87 MG, read-out: % Viability U87MG, 10 μM, ± SD. It counts as cell-based, human.
In another data set the test system is MCF7 cells. The experiment in a line: MTT antiproliferative assay on MCF7 cells. The conditions noted are these: read-out: IC50 MCF7, mean ± SD. It counts as cell-based, human. The method, boiled down:
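MCF7 cells were kept in DMEM/F-12 with 10% FBS, penicillin/streptomycin and L-glutamine, passaged every 3 days, and seeded 24 h before treatment. Compound was dissolved in DMSO (<1%) and diluted in DMEM. After 24 and 48 h exposure, cells were washed with D-PBS and given MTT from a 5 mg/mL stock for 4 h. Formazan was dissolved in DMSO and read at 540 nm. At least three independent experiments; mean ± SD.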

A further data set relates to U87MG cell line. Conditions: read-out: IC50 on U87MG cell line; cited from earlier work.
Where [3] appears, read: Homo sapiens, HEK293, read-out: IC50 HEK293.

Read-outs that look alike come from different tables or passages of the source. Bounds are passed on as bounds.

human adenosine A2A receptor, sequence (P29274 whole entry): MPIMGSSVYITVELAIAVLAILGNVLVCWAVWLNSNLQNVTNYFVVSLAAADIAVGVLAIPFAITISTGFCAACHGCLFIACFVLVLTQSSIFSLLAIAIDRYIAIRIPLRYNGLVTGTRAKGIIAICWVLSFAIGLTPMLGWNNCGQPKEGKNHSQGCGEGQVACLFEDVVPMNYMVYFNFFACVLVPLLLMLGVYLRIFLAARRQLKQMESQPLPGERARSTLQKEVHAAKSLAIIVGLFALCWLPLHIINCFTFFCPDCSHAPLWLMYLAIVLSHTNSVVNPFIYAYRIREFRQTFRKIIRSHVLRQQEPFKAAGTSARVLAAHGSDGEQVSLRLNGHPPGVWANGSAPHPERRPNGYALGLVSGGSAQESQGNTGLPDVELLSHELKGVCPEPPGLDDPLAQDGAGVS

For orientation: IC50 means the midpoint of a concentration-inhibition curve. Consider `COc1ccc(-c2nc(SCC(=O)c3sc(-c4ccc(Cl)cc4)nc3C)[nH]c(=O)c2C#N)cc1OC` [Compound 4t, 2-((2-(2-(4-chlorophenyl)-4-methylthiazol-5-yl)-2-oxoethyl)thio)-4-(3,4-dimethoxyphenyl)-6-oxo-1,6-dihydropyrimidine-5-carbonitrile], for which the concentration for half-maximal inhibition (IC50) in the data set on HEK293 cells (setting [3]) is greater than 100 µM.

In general, inhibition refers to the drop in the measured response relative to a control, in per cent. Consider `COc1ccc(-c2nc(C)c(C(=O)CSc3nc(N)c(C#N)c(-c4ccc(OC)cc4)n3)s2)cc1` [Compound 5e, 4-amino-6-(4-methoxyphenyl)-2-((2-(2-(4-methoxyphenyl)-4-methylthiazol-5-yl)-2-oxoethyl)thio)pyrimidine-5-carbonitrile], for which the inhibition at 1 µM in data set [1] is -18%. For the same molecule, in the data set with HEK293 cells (setting [3]), the IC50 is greater than 100 µM. In the data set with HEK293 cells (healthy cell line), the “cytotoxic effect on HEK293 (in words)” value is on record as “no cytotoxic effect even at high concentrations”. Take `COc1ccc(-c2nc(C)c(C(=O)CSc3nc(-c4ccc5c(c4)OCO5)c(C#N)c(=O)[nH]3)s2)cc1` [Compound 4p, 4-(benzo[d][1,3]dioxol-5-yl)-2-((2-(2-(4-methoxyphenyl)-4-methylthiazol-5-yl)-2-oxoethyl)thio)-6-oxo-1,6-dihydropyrimidine-5-carbonitrile]: in the data set with HEK293 cells (setting [3]), the IC50 was greater than 100 µM. Take `Cc1nc(-c2ccc(Cl)cc2)sc1C(=O)CSc1nc(-c2ccccc2)c(C#N)c(=O)[nH]1` [Compound 4q, 2-((2-(2-(4-chlorophenyl)-4-methylthiazol-5-yl)-2-oxoethyl)thio)-6-oxo-4-phenyl-1,6-dihydropyrimidine-5-carbonitrile]: the IC50 in the data set with HEK293 cells (setting [3]) is greater than 100 µM. The same measure, in the same setting: then `COc1ccc(-c2nc(C)c(C(=O)CSc3nc(-c4ccccc4)c(C#N)c(=O)[nH]3)s2)cc1` [Compound 4i, 2-((2-(2-(4-methoxyphenyl)-4-methylthiazol-5-yl)-2-oxoethyl)thio)-6-oxo-4-phenyl-1,6-dihydropyrimidine-5-carbonitrile], with greater than 100 µM. On to `Cc1nc(-c2ccccc2)sc1C(=O)CSc1nc(-c2ccc(Cl)cc2)c(C#N)c(=O)[nH]1` [Compound 4f, 4-(4-chlorophenyl)-2-((2-(4-methyl-2-phenylthiazol-5-yl)-2-oxoethyl)thio)-6-oxo-1,6-dihydropyrimidine-5-carbonitrile], for which the IC50 in the data set with HEK293 cells (setting [3]) was greater than 100 µM.

Regarding `Cc1nc(-c2ccccc2)sc1C(=O)CSc1nc(N)c(C#N)c(-c2ccc(Cl)cc2)n1` [Compound 5c, 4-amino-6-(4-chlorophenyl)-2-((2-(4-methyl-2-phenylthiazol-5-yl)-2-oxoethyl)thio)pyrimidine-5-carbonitrile], the inhibition at 1 µM in data set [2] is -23%. Further, the IC50 with HEK293 cells (setting [3]) was greater than 100 µM. As to `COc1ccc(-c2nc(C)c(C(=O)CSc3nc(-c4ccc(OC)cc4)c(C#N)c(=O)[nH]3)s2)cc1` [Compound 4k, 4-(4-methoxyphenyl)-2-((2-(2-(4-methoxyphenyl)-4-methylthiazol-5-yl)-2-oxoethyl)thio)-6-oxo-1,6-dihydropyrimidine-5-carbonitrile], the IC50 in the data set with HEK293 cells (setting [3]) is greater than 100 µM. In the case of `Cc1nc(-c2ccccc2)sc1C(=O)CSc1nc(-c2cccc(Cl)c2)c(C#N)c(=O)[nH]1` [Compound 4e, 4-(3-chlorophenyl)-2-((2-(4-methyl-2-phenylthiazol-5-yl)-2-oxoethyl)thio)-6-oxo-1,6-dihydropyrimidine-5-carbonitrile], in the data set with HEK293 cells (setting [3]), the IC50 was greater than 100 µM. Same read-out and setting: then `COc1ccc(-c2nc(SCC(=O)c3sc(-c4ccccc4)nc3C)nc(N)c2C#N)cc1` [Compound 5b, 4-amino-6-(4-methoxyphenyl)-2-((2-(4-methyl-2-phenylthiazol-5-yl)-2-oxoethyl)thio)pyrimidine-5-carbonitrile], with greater than 100 µM. Take `N.N.[Cl][Pt][Cl]` [cisplatin, reference compound]: the concentration for half-maximal inhibition (IC50) came to 8.44 ± 0.86 µM in the data set with HEK293 cells (read-out: IC50 HEK293, MTT, mean ± SD, ND = viability higher than 50% at 100 μM); 1.67 ± 0.04 µM with U87MG cells (read-out: IC50 U87MG, MTT, mean ± SD); 2.51 ± 0.29 µM with MCF7 cells.

As for `COc1ccc(-c2nc(SCC(=O)c3sc(-c4ccc(Cl)cc4)nc3C)nc(N)c2C#N)cc1` [Compound 5h, 4-amino-2-((2-(2-(4-chlorophenyl)-4-methylthiazol-5-yl)-2-oxoethyl)thio)-6-(4-methoxyphenyl)pyrimidine-5-carbonitrile], the inhibition at 1 µM in data set [1] is -22%. Also, the IC50 in the data set with HEK293 cells (setting [3]) is greater than 100 µM. Broadly, the viability is a per cent measure of how many cells are alive, often set against a control. For `COc1ccc(-c2nc(C)c(C(=O)CSc3nc(-c4ccc(OC)c(OC)c4)c(C#N)c(=O)[nH]3)s2)cc1` [Compound 4l, 4-(3,4-dimethoxyphenyl)-2-((2-(2-(4-methoxyphenyl)-4-methylthiazol-5-yl)-2-oxoethyl)thio)-6-oxo-1,6-dihydropyrimidine-5-carbonitrile], in the data set with U87MG cells, the viability at 10 µM is less than 70%.

In the case of `Cc1nc(-c2ccc(Cl)cc2)sc1C(=O)CSc1nc(N)c(C#N)c(-c2ccccc2)n1` [Compound 5g, 4-amino-2-((2-(2-(4-chlorophenyl)-4-methylthiazol-5-yl)-2-oxoethyl)thio)-6-phenylpyrimidine-5-carbonitrile], the IC50 with HEK293 cells (setting [3]) is greater than 100 µM. For `COc1ccc(-c2nc(C)c(C(=O)CSc3nc(-c4cccc(OC)c4)c(C#N)c(=O)[nH]3)s2)cc1` [Compound 4j, 4-(3-methoxyphenyl)-2-((2-(2-(4-methoxyphenyl)-4-methylthiazol-5-yl)-2-oxoethyl)thio)-6-oxo-1,6-dihydropyrimidine-5-carbonitrile], in the data set with U87MG cells, the viability at 10 µM is less than 70%. For the molecule `COc1ccc(-c2nc(SCC(=O)c3sc(-c4ccccc4)nc3C)[nH]c(=O)c2C#N)cc1OC` [Compound 4d, 4-(3,4-dimethoxyphenyl)-2-((2-(4-methyl-2-phenylthiazol-5-yl)-2-oxoethyl)thio)-6-oxo-1,6-dihydropyrimidine-5-carbonitrile], in the data set on U87MG cells, the viability at 10 µM is less than 70%.

On to `COc1ccc(-c2nc(SCC(=O)c3sc(-c4ccc(Cl)cc4)nc3C)[nH]c(=O)c2C#N)cc1` [Compound 4s, 2-((2-(2-(4-chlorophenyl)-4-methylthiazol-5-yl)-2-oxoethyl)thio)-4-(4-methoxyphenyl)-6-oxo-1,6-dihydropyrimidine-5-carbonitrile], for which the IC50 with HEK293 cells (setting [3]) was greater than 100 µM. The same measure, in the same setting: then `COc1ccc(-c2nc(C)c(C(=O)CSc3nc(N)c(C#N)c(-c4ccccc4)n3)s2)cc1` [Compound 5d, 4-amino-2-((2-(2-(4-methoxyphenyl)-4-methylthiazol-5-yl)-2-oxoethyl)thio)-6-phenylpyrimidine-5-carbonitrile], with greater than 100 µM. As to `COc1ccc(-c2nc(C)c(C(=O)CSc3nc(-c4cccc(Cl)c4)c(C#N)c(=O)[nH]3)s2)cc1` [Compound 4m, 4-(3-chlorophenyl)-2-((2-(2-(4-methoxyphenyl)-4-methylthiazol-5-yl)-2-oxoethyl)thio)-6-oxo-1,6-dihydropyrimidine-5-carbonitrile], the IC50 with HEK293 cells (setting [3]) was greater than 100 µM. On the same count and under the same terms, the value for `Cc1nc(-c2ccccc2)sc1C(=O)CSc1nc(-c2ccc3c(c2)OCO3)c(C#N)c(=O)[nH]1` [Compound 4h, 4-(benzo[d][1,3]dioxol-5-yl)-2-((2-(4-methyl-2-phenylthiazol-5-yl)-2-oxoethyl)thio)-6-oxo-1,6-dihydropyrimidine-5-carbonitrile] was greater than 100 µM.

Consider `Cn1nnc2c(C(N)=O)ncn2c1=O` [temozolomide], for which the IC50 in the data set with U87MG cell line was 130 to 171 µM.

These data come from publication PMC7880896 (European journal of medicinal chemistry, 2020).
